In ChEMBL document CHEMBL1770105, “Discovery and evaluation of pyrazolo[1,5-a]pyrimidines as neuropeptide Y1 receptor antagonists” (Bioorg Med Chem Lett, 2011):
Calls of active or inactive are those of the source. No cut-off for these calls is given here.

Columns and labels:
[1] = Ratio of fraction unbound drug level in brain to plasma in Mdr1a/1b knockout mouse to FVB mouse at 5 mg.kg, sc after 0.5 hrs; assay type: ADME, organism-based
Outline: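 Brain and plasma levels measured in Mdr1a/1b knockout and wild-type FVB mice 0.5 h after a 5 mg/kg sc dose. Brain/plasma ratios calculated from unbound fractions, measured by equilibrium dialysis of brain homogenate and plasma. Result expressed as knockout B/P over FVB B/P.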

[2] = target: T1, Neuropeptide Y receptor type 1 (Homo sapiens, UniProt P25929); test: Displacement of [125I]-PYY from human recombinant NPY Y1 receptor overexpressed in membrane of Sf9 cells
T1 sequence (P25929 whole entry): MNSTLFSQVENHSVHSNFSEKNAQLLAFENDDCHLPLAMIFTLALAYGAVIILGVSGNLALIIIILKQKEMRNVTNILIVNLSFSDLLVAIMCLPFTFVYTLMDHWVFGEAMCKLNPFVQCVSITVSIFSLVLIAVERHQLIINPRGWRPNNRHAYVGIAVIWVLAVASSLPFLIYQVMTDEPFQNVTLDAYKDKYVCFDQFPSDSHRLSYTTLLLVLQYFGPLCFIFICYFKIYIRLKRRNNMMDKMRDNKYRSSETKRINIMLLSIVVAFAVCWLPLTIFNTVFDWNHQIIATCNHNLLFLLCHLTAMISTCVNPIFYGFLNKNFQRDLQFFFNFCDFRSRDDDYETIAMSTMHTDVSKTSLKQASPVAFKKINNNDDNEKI
Outline: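 Human Y1 receptor: 125I-PYY displacement on Sf9 membranes overexpressing recombinant hY1R. Ki values are single determinations run in triplicate.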

Rattus norvegicus [3] = test: Unbound plasma clearance in Sprague-Dawley rat 1 mg/kg, iv and 3 mg/kg, po; assay type: ADME, organism-based; details: in vivo
[4] = target: T1, Neuropeptide Y receptor type 1; test: Antagonist activity at NPY Y1 receptor in human SK-N-MC cells assessed as inhibition of NPY-induced calcium mobilization by FLIPR assay; assay type: functional, cell-based
Outline: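 SK-N-MC neuroblastoma cells plated at 25,000/well 4 days ahead, loaded with Fluo-3 for 1 h in 5% CO2, washed and resuspended in assay buffer (5 mM KCl, 115 mM NaCl, 0.96 mM NaH2PO4, 1 mM MgSO4, 2 mM CaCl2, 5 mM D-glucose) containing test compound.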

Rattus norvegicus [5] = test: Antihypertensive activity in Sprague-Dawley rat assessed as inhibition of NPY-induced increase in arterial pressure at 3 mg/kg, iv; assay type: functional; details: Artery
Outline: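 Overnight-fasted SD rats anesthetized with inactin (100 mg/kg ip), tracheal and femoral arterial/venous cannulae, on a heated pad. Arterial pressure and heart rate recorded every 5 s. NPY given as iv bolus every 15 min. After the third NPY bolus, compound given iv at 3 mg/kg in saline (1 mL/kg), followed by three further NPY injections.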

[6] = Fraction unbound in Sprague-Dawley rat plasma at 1 mg/kg, iv and 3 mg/kg, po; assay type: ADME, organism-based
[7] = Plasma clearance in Sprague-Dawley rat at 1 mg/kg, iv and 3 mg/kg, po; assay type: ADME, organism-based
Outline: (§1)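 Overnight-fasted, jugular-vein-cannulated SD rats (water ad libitum) dosed by oral gavage (3 mg/kg in 0.5% methyl cellulose, 2 mL/kg, n = 2) or iv via the jugular vein (1.0 mg/kg in 50% PEG, 1 mL/kg, n = 2).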

Rattus norvegicus [8] = test: Antiobesity activity in Sprague-Dawley rat assessed as reduction of NPY-induced food intake at 120 ug, icv after 4 hrs; assay type: functional, organism-based
Outline: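 SD rats with icv cannulae, fed powdered chow ad libitum. Between 10 and 11 am in the light cycle, compound or propylene glycol vehicle co-infused icv with NPY in sterile water over 1 min. Food intake measured over the next 4 h. Crossover design, two treatments 2 days apart.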

[9] = target: T2, Neuropeptide Y receptor type 1 (Rattus norvegicus, UniProt P21555); test: Displacement of [125I]PYY from rat recombinant NPY Y1 receptor overexpressed in membrane of Sf9 cells
T2 sequence (P21555 whole entry): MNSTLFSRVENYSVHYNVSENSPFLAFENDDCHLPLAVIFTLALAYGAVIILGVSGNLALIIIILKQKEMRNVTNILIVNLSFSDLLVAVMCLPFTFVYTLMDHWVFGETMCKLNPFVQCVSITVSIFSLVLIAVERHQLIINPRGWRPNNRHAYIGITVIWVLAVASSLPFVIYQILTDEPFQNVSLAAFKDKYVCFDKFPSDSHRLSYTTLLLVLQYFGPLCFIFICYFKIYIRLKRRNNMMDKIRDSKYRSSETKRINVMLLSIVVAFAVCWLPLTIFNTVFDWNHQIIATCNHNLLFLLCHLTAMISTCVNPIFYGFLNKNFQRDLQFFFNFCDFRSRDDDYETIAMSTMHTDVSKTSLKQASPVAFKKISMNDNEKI

[10] = Ratio of fraction unbound drug level in brain to plasma in FVB mouse; assay type: ADME, cell-free
Outline: (§2)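 Brain-to-plasma ratios calculated from unbound fractions. Unbound fraction in brain homogenate and whole plasma of rats or mice measured by equilibrium dialysis.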

Rattus norvegicus [11] = test: Neurotoxicity in Wistar rat assessed as change in locomotor activity at 40 mg/kg, po; assay type: toxicity, organism-based; parameters: dose 40 mg/kg, route oral; details: in vivo
[12] = target: T3, Neuropeptide Y receptor type 2 (Homo sapiens, UniProt P49146); test: Binding affinity to human NPY Y2 receptor
T3 sequence (P49146 whole entry): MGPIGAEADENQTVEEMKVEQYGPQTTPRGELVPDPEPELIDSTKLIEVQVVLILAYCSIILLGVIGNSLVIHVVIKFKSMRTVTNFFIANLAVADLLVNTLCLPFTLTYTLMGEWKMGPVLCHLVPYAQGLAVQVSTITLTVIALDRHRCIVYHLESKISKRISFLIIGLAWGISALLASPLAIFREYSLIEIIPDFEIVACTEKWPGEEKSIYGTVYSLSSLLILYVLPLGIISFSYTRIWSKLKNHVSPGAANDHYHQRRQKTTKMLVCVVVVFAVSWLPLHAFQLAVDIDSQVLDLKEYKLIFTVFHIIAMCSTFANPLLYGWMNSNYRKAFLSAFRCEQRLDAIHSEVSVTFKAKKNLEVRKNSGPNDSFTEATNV

Plasma = test: Unbound plasma concentration in Sprague-Dawley rat at 40 mg/kg, po after 2 hrs; assay type: ADME, organism-based; parameters: dose 40 mg/kg, route oral; details: in vivo
[13] = Half life in Sprague-Dawley rat at 1 mg/kg, iv and 3 mg/kg, po; assay type: ADME, organism-based; details: in vivo; outline: as §1
[14] = Drug level in Sprague-Dawley rat brain interstitial fluid at 40 mg/kg, po after 2 hrs; assay type: ADME, organism-based; parameters: dose 40 mg/kg, route oral; details: read-out: Drug uptake
Outline: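 Rats dosed 40 mg/kg po. Interstitial fluid collected at 2 h from the paraventricular nucleus with microdialysis probes.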

[15] = target: T4, Corticotropin-releasing factor receptor 1 (Homo sapiens) (UniProt P34998); test: Binding affinity to CRHR at 10 uM
T4 sequence (whole entry): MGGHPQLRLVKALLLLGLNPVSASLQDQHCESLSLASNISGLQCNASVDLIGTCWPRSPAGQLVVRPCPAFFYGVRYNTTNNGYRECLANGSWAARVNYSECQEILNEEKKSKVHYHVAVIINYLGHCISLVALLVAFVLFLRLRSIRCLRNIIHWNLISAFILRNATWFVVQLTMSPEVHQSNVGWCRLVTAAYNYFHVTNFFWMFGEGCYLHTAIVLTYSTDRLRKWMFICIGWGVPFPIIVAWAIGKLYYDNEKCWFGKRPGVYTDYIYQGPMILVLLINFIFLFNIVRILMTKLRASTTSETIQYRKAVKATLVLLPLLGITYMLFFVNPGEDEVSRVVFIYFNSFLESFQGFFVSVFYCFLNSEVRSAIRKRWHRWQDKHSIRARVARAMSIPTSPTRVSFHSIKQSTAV

[16] = Drug level in Sprague-Dawley rat cerebral spinal fluid at 40 mg/kg, po after 2 hrs; assay type: ADME, organism-based; parameters: dose 40 mg/kg, route oral; details: cerebrospinal fluid, read-out: Drug uptake
Outline: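 Rats dosed 40 mg/kg po were anesthetized with metofane at 2 h post-dose (n = 2). CSF drawn from the cisterna magna with a 26-gauge needle.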

[17] = target: T5, Neuropeptide Y receptor type 5 (Homo sapiens, UniProt Q15761); test: Binding affinity to human NPY Y5 receptor
T5 sequence (Q15761 whole entry): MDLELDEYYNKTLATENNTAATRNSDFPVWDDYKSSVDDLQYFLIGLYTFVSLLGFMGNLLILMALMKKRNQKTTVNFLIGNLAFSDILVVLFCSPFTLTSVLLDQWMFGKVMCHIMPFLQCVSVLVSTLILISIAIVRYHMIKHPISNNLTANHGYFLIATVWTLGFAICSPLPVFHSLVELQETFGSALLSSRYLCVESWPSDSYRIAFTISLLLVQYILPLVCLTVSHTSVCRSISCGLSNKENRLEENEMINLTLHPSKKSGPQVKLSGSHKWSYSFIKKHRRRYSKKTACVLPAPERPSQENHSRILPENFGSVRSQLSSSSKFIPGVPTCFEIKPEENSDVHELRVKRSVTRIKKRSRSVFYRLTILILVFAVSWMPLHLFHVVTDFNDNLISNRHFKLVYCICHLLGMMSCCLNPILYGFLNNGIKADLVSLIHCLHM

Rattus norvegicus [18] = test: Antiobesity activity in overnight fasted Sprague-Dawley rat assessed as decrease in food intake at 40 mg/kg, po followed by food re-feeding after 2 hrs post compound dose measured upto 2 hrs post re-feeding relative to control; assay type: functional; parameters: scale not given: the % may be the effect or the level left
Outline: (§3)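 SD rats housed singly with powdered chow and water, fasted overnight, then dosed po at 40 mg/kg or vehicle (0.5% methyl cellulose in water). Pre-weighed food returned 2 or 4 h post-dose. Intake recorded 2 and 4 h after food was restored, relative to vehicle controls.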

Rattus norvegicus [19] = test: Antiobesity activity in Wistar rat assessed as decrease in nocturnal food intake at 40 mg/kg, po measured every 10 mins for 18 hrs post-dose; assay type: functional, organism-based; parameters: dose 40 mg/kg
Outline: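 Wistar rats acclimated to a continuous food-intake monitoring system. Dosed po at 40 mg/kg or vehicle 30 min before the dark cycle. Intake logged every 10 min for 18 h post-dose. Compared with time-matched vehicle by two-tailed unpaired t-test.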

[20] = Ratio of fraction unbound drug level in brain to plasma in Sprague-Dawley rat; assay type: ADME, cell-free; outline: as §2
Rattus norvegicus [21] = test: Antiobesity activity in overnight fasted Sprague-Dawley rat assessed as decrease in food intake at 40 mg/kg, po followed by food re-feeding after 4 hrs post compound dose measured up to 2 to 4 hrs post re-feeding; assay type: functional, organism-based; parameters: dose 40 mg/kg; outline: as §3
Rattus norvegicus [22] = test: Antiobesity activity in overnight fasted Sprague-Dawley rat assessed as decrease in food intake at 40 mg/kg, po followed by food re-feeding after 2 hrs post compound dose measured up to 4 hrs post re-feeding relative to control; assay type: functional; parameters: scale not given: the % may be the effect or the level left; outline: as §3
Rattus norvegicus [23] = test: Neurotoxicity in Sprague-Dawley rat assessed as change in locomotor activity at 40 mg/kg, po; assay type: toxicity, organism-based; parameters: dose 40 mg/kg, route oral; details: in vivo
[24] = Oral bioavailability in Sprague-Dawley rat at 3 mg/kg; assay type: ADME, organism-based; details: in vivo; outline: as §1

## COc1cc(Cl)c(-c2c(C)nn3c(NCC(C)(C)NC4CCOCC4)cc(C)nc23)c(Cl)c1
[1]
  Knockout-to-FVB ratio of unbound brain/plasma ratio: 4
[2]
  Ki: 141 nM

## COc1cc(Cl)c(-c2c(C)nn3c(NCCNC4CCCCC4F)cc(C)nc23)c(Cl)c1 (mixture of isomers)
[1]
  Knockout-to-FVB ratio of unbound brain/plasma ratio: 8
[2]
  Ki: 5 nM

## CCCOc1cc(Cl)c(-c2c(C)nn3c(NCCNC4CCOCC4)cc(C)nc23)c(Cl)c1
Rattus norvegicus [3]
  CL: 2273 mL/min/kg
[4]
  IC50: 207 nM
Rattus norvegicus [5]
  inhibition in vivo at 3 mg/kg: 0%
[6]
  fraction unbound: 0.011
[2]
  Ki: 8 nM
[7]
  clearance: 25 mL/min/kg

## COc1ccc(CCNCCNc2cc(C)nc3c(-c4c(C)cc(C)cc4C)c(C)nn23)cc1
[2]
  Ki: 29 nM

## Cc1cc(C)c(-c2c(C)nn3c(NCCNC4CCCC4)cc(C)nc23)c(C)c1
[2]
  Ki: 21 nM

## COc1cc(Cl)c(-c2c(C)nn3c(NCC(C)NC4CCOCC4)cc(C)nc23)c(Cl)c1 (racemic)
[1]
  Knockout-to-FVB ratio of unbound brain/plasma ratio: 10
[2]
  Ki: 5 nM

## COc1cc(Cl)c(-c2c(C)nn3c(NCCNC4CCOCC4)cc(C)nc23)c(Cl)c1
Rattus norvegicus [8]
  Activity: Active
Rattus norvegicus [3]
  CL: 763 mL/min/kg
[9]
  Ki: 3.5 nM
[10]
  BPR: 0.1
[4]
  IC50: 7 nM
[1]
  Knockout-to-FVB ratio of unbound brain/plasma ratio: 9
Rattus norvegicus [5]
  inhibition in vivo at 3 mg/kg: 92%
Rattus norvegicus [11]
  Activity: Non-toxic
[12]
  IC50: > 10000 nM
[6]
  fraction unbound: 0.059
Plasma
  Cp: 95 nM
[13]
  half-life: 1.2 h
[14]
  concentration at 2 h: 17 nM
[15]
  inhibition: < 50%
[16]
  concentration at 2 h: 26 nM
[17]
  IC50: > 10000 nM
Rattus norvegicus [18]
  Activity: 12%
Rattus norvegicus [19]
  Activity: Active
[20]
  BPR: 0.13
[2]
  Ki: 1 nM
[7]
  clearance: 45 mL/min/kg
Rattus norvegicus [21]
  Activity: inactive
Rattus norvegicus [22]
  Activity: 12%
Rattus norvegicus [23]
  Activity: Non-toxic
[24]
  bioavailability: 13%
